Format in all cases: functional
A short description of assay [1]: Antioxidant activity assessed as reduction of potassium ferricyanide trivalent iron into potassium ferrocyanide bivalent iron and ferrous iron by measuring eliminate efficiency at 0.8 g/L relative to control. On the set-up: scale not given: the % may be the effect or the level left. In outline:
(§1)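 Reducing capacity was read as absorbance at 700 nm, where higher absorbance means greater reducing ability. Tested at 0.2–1.2 g/L against sesamol as positive control. Values are means from at least eight independent experiments, each in triplicate (n = 3), with t-tests (p < 0.05).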

The nature of assay [2]: Antioxidant activity assessed as superoxide anion radical scavenging rate at 0.8 g/L relative to control. The method in brief: (§2)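 Pyrocatechol autoxidation in weak alkaline medium produces a coloured intermediate and superoxide anion; the intermediate absorbs maximally at 320 nm. Scavenging rate was measured at 0.2–1.2 g/L, with sesamol as positive control. Values are means ± SD from at least eight independent experiments, each in triplicate (n = 3), with t-tests (p < 0.05).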

The nature of assay [3]: Antioxidant activity assessed as reduction of potassium ferricyanide trivalent iron into potassium ferrocyanide bivalent iron and ferrous iron by measuring eliminate efficiency at 0.2 g/L relative to control. On the set-up: scale not given: the % may be the effect or the level left. The method in brief: as §1
Assay [4] can be described thus: Antioxidant activity assessed as hydroxyl radical scavenging rate at 1.2 g/L relative to control. In outline:
(§3)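 Hydroxyl radical scavenging was read as absorbance of the reaction solution at 510 nm by a fixed reaction time method. Derivatives were tested at 0.2–1.2 g/L, with sesamol as positive control. Values are means ± SD from at least eight independent experiments, each in triplicate (n = 3), with t-tests (p < 0.05).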

Assay [5] is described as follows: Antioxidant activity assessed as reduction in lipid peroxidation by measuring antiperoxide-index at 0.2 g/L by thiobarbituric acid method relative to control. On the set-up: scale not given: the % may be the effect or the level left. In outline:
(§4)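 Anti-lipid-peroxidation (antiperoxide index, %) was tested at 0.2–1.2 g/L, with sesamol as positive control. Values are means ± SD from at least eight independent experiments, each in triplicate (n = 3), with t-tests (p < 0.05).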

The nature of assay [6]: Antioxidant activity assessed as reduction of potassium ferricyanide trivalent iron into potassium ferrocyanide bivalent iron and ferrous iron by measuring eliminate efficiency at 1 g/L relative to control. On the set-up: scale not given: the % may be the effect or the level left. The method in brief:
as §1

Assay [7] can be described thus: Antioxidant activity assessed as reduction in lipid peroxidation by measuring antiperoxide-index at 1.2 g/L by thiobarbituric acid method relative to control. Also on record: scale not given: the % may be the effect or the level left. In outline: as §4
Assay [8] is described as follows: Antioxidant activity assessed as hydroxyl radical scavenging rate at 0.8 g/L relative to control. The method in brief:
as §3

A short description of assay [9]: Antioxidant activity assessed as superoxide anion radical scavenging rate at 0.6 g/L relative to control. In outline: as §2
The nature of assay [10]: Antioxidant activity assessed as reduction of potassium ferricyanide trivalent iron into potassium ferrocyanide bivalent iron and ferrous iron by measuring eliminate efficiency at 0.4 g/L relative to control. Also on record: scale not given: the % may be the effect or the level left. The method in brief: as §1
Assay [11] in a line: Antioxidant activity assessed as hydroxyl radical scavenging rate at 0.4 g/L relative to control. In outline: as §3
Assay [12] is described as follows: Antioxidant activity assessed as hydroxyl radical scavenging rate at 1 g/L relative to control. The method in brief: as §3
Assay [13] is described as follows: Antioxidant activity assessed as superoxide anion radical scavenging rate at 0.2 g/L relative to control. In outline:
as §2

A short description of assay [14]: Antioxidant activity assessed as superoxide anion radical scavenging rate at 1.2 g/L relative to control. In outline: as §2
Assay [15] in a line: Antioxidant activity assessed as reduction in lipid peroxidation by measuring antiperoxide-index at 0.8 g/L by thiobarbituric acid method relative to control. Also on record: scale not given: the % may be the effect or the level left. In outline:
as §4

Assay [16] is described as follows: Antioxidant activity assessed as reduction in lipid peroxidation by measuring antiperoxide-index at 0.6 g/L by thiobarbituric acid method relative to control. Also on record: scale not given: the % may be the effect or the level left. The method in brief: as §4
Assay [17] is described as follows: Antioxidant activity assessed as superoxide anion radical scavenging rate at 0.4 g/L relative to control. In outline: as §2
Assay [18] is described as follows: Antioxidant activity assessed as superoxide anion radical scavenging rate at 1 g/L relative to control. The method in brief: as §2
Assay [19] can be described thus: Antioxidant activity assessed as reduction in lipid peroxidation by measuring antiperoxide-index at 1 g/L by thiobarbituric acid method relative to control. On the set-up: scale not given: the % may be the effect or the level left. The method in brief: as §4
A short description of assay [20]: Antioxidant activity assessed as reduction in lipid peroxidation by measuring antiperoxide-index at 0.4 g/L by thiobarbituric acid method relative to control. Also on record: scale not given: the % may be the effect or the level left. In outline: as §4
A short description of assay [21]: Antioxidant activity assessed as reduction of potassium ferricyanide trivalent iron into potassium ferrocyanide bivalent iron and ferrous iron by measuring eliminate efficiency at 1.2 g/L relative to control. Also on record: scale not given: the % may be the effect or the level left. The method in brief:
as §1

Assay [22] in a line: Antioxidant activity assessed as hydroxyl radical scavenging rate at 0.2 g/L relative to control. The method in brief: as §3
Assay [23] in a line: Antioxidant activity assessed as hydroxyl radical scavenging rate at 0.6 g/L relative to control. The method in brief:
as §3

Assay [24] is described as follows: Antioxidant activity assessed as reduction of potassium ferricyanide trivalent iron into potassium ferrocyanide bivalent iron and ferrous iron by measuring eliminate efficiency at 0.6 g/L relative to control. On the set-up: scale not given: the % may be the effect or the level left. In outline:
as §1

For `O=C(Oc1ccc2c(c1)OCO2)c1cc(Cl)ccc1Cl`, the Activity in assay [1] stood at 68.5%; in assay [2], 63.5%; in [3] it was 12.9%; in assay [4], 74.9%; in assay [5], 13%; in assay [6], 75.3%. Moreover, the Activity stood at 76.2% in assay [7]; 70.7% in [8]; 52.9% in assay [9]; 31.1% in assay [10]; 32.6% in assay [11]; 74.2% in [12]. In addition, the Activity was 12.1% in [13]; 70.5% in assay [14]; 67.3% in [15]; 56.1% in assay [16]; 27.9% in assay [17]; 69.8% in [18]. For the same compound, the Activity in assay [19] was 74%; in assay [20], 31.1%; in assay [21] it was 76.1%; in assay [22] it was 13.6%; in assay [23] it was 58.9%; in assay [24], 59%.

Regarding `Oc1ccc2c(c1)OCO2`, the Activity is 75.4% in assay [1]; 63.3% in [2]; 12.4% in assay [3]; 71.5% in assay [4]; 12.8% in assay [5]; 81.9% in [6]. In addition, the Activity in assay [7] was found to be 74.9%; in assay [8], 67.4%; in [9], 52.7%; in assay [10], 29.7%; in [11] it was 30.2%; in assay [12], 70.8%. Also, the Activity in assay [13] is 12.1%; in [14], 70.3%; in [15], 66.1%; in [16], 55.1%; in [17], 27.8%; in assay [18] it was 69.6%. In addition, the Activity amounted to 72.8% in assay [19]; 30.6% in [20]; 82.6% in assay [21]; 13% in assay [22]; 56.2% in assay [23]; 56.4% in [24].

Consider `O=c1oc2ccc3c(c2c2cccc(Cl)c12)OCO3`, for which the Activity was 86.5% in [1]; 85.5% in assay [2]; 16.4% in assay [3]; 95.3% in [4]; 16.3% in [5]; 95.2% in [6]. In addition, the Activity in assay [7] was 95.7%; in [8] it was 89.9%; in assay [9] it was 71.3%; in assay [10], 39.3%; in [11], 40.6%; in assay [12], 94.4%. Besides, the Activity in [13] was 16.3%; in [14], 95%; in assay [15], 84.5%; in [16] it was 70.4%; in assay [17] it was 37.5%; in assay [18] it was 94.1%. For the same compound, the Activity in assay [19] is 92.9%; in assay [20], 39.1%; in assay [21], 96.1%; in [22], 17.3%; in [23], 74.9%; in assay [24] it was 74.6%.

As to `O=c1oc2ccc3c(c2c2ccccc12)OCO3`, the Activity in assay [1] stood at 81.6%; in [2] it was 82%; in [3], 15.4%; in [4], 88.2%; in assay [5], 15.8%; in assay [6] it was 89.8%. The Activity in assay [7] worked out at 92.7%; in assay [8] it was 83.2%; in assay [9] it was 68.3%; in [10], 37%; in assay [11], 38.9%; in assay [12], 87.4%. For the same compound, the Activity in assay [13] is 15.6%; in assay [14], 91.1%; in assay [15], 81.8%; in assay [16], 68.2%; in [17], 35.9%; in assay [18], 90.2%. Further, the Activity in assay [19] is 90%; in assay [20], 37.9%; in assay [21], 90.7%; in assay [22], 16.1%; in [23] it was 69.3%; in assay [24], 70.4%.

`O=c1oc2ccc3c(c2c2ccc(Cl)cc12)OCO3`: the Activity in [1] was 84.9%; in assay [2], 84.2%; in assay [3], 16.1%; in assay [4], 93.6%; in assay [5], 16.6%; in [6], 93.4%. Further, the Activity is 97.2% in assay [7]; 88.2% in assay [8]; 70.1% in [9]; 38.5% in assay [10]; 40.8% in [11]; 92.6% in [12]. Further, the Activity in [13] was 16.1%; in assay [14] it was 93.5%; in assay [15] it was 85.8%; in [16] it was 71.5%; in [17], 36.9%; in [18] it was 92.6%. Also, the Activity in assay [19] worked out at 94.4%; in assay [20], 39.7%; in assay [21], 94.3%; in [22], 17%; in assay [23], 73.5%; in [24] it was 73.2%.

As to `O=c1oc2ccc3c(c2c2c(Cl)cccc12)OCO3`, the Activity in assay [1] amounted to 84.3%; in assay [2], 79.4%; in assay [3] it was 15.9%; in assay [4] it was 88.2%; in assay [5], 16%; in assay [6], 92.7%. The Activity in assay [7] is 93.8%; in assay [8], 83.2%; in assay [9] it was 66.2%; in assay [10], 38.2%; in assay [11] it was 38.7%; in assay [12], 87.4%. Besides, the Activity was found to be 15.2% in assay [13]; 88.3% in [14]; 82.8% in [15]; 69% in assay [16]; 34.8% in assay [17]; 87.4% in assay [18]. Also, the Activity in assay [19] was 91.1%; in assay [20], 38.4%; in [21], 93.6%; in assay [22], 16.1%; in [23], 69.3%; in assay [24], 72.6%.

For `O=C(Oc1ccc2c(c1)OCO2)c1ccc(Cl)cc1Cl`, the Activity is 68.1% in assay [1]; 59.7% in [2]; 12.9% in [3]; 70.6% in [4]; 12.7% in assay [5]; 74.9% in assay [6]. Further, the Activity was 74.5% in assay [7]; 66.6% in [8]; 49.7% in assay [9]; 30.9% in assay [10]; 30.7% in assay [11]; 69.9% in assay [12]. The Activity is 11.4% in assay [13]; 66.3% in assay [14]; 65.7% in assay [15]; 54.8% in [16]; 26.2% in assay [17]; 65.6% in assay [18]. Also, the Activity came out at 72.3% in assay [19]; 30.4% in assay [20]; 75.7% in [21]; 12.8% in assay [22]; 55.5% in assay [23]; 58.7% in [24].
